Assay results: ChEMBL document CHEMBL2439960, “Pharmacokinetics, metabolism, and in vivo efficacy of the antimalarial natural product bromophycolide A” (ACS Med Chem Lett, 2013)
pIC50: −log10 of the molar value.

What was measured:
[1] = Cmax in BALB/c mouse at 23 mg/kg, ip after 1 to 24 hrs by LC-MS/MS analysis; format: ADME, organism-based; design: dose 23 mg/kg, route intraperitoneal; settings: in vivo
How it was run: (§1)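 Healthy mice given one 23 mg/kg dose, IV or IP. Plasma concentrations plotted as mean ± SD, n=3. Kinetics fitted as a first-order elimination process.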

[2] = Half life in BALB/c mouse at 23 mg/kg, iv after 1 to 24 hrs by LC-MS/MS analysis; format: ADME, organism-based; design: dose 23 mg/kg, route intravenous; settings: in vivo; how it was run: as §1
Mus musculus [3] = experiment: Drug absorption rate constant in BALB/c mouse at 23 mg/kg, ip after 1 to 24 hrs by LC-MS/MS analysis; format: ADME, organism-based; design: dose 23 mg/kg, route intraperitoneal; settings: in vivo; how it was run: as §1
[4] = Elimination rate constant in BALB/c mouse at 23 mg/kg, iv after 1 to 24 hrs by LC-MS/MS analysis; format: ADME, organism-based; design: dose 23 mg/kg, route intravenous; settings: in vivo; how it was run: as §1
Plasmodium falciparum [5] = experiment: Antiplasmodial activity against chloroquine-resistant Plasmodium falciparum Dd2 infected in erythrocytes assessed as parasite growth inhibition after 72 hrs by SYBR green I staining-based fluorescence assay; format: functional, organism-based; settings: Dd2, 72 h
Plasmodium falciparum [6] = experiment: Antiplasmodial activity against chloroquine-sensitive Plasmodium falciparum 3D7 infected in erythrocytes assessed as parasite growth inhibition after 72 hrs by SYBR green I staining-based fluorescence assay; format: functional, organism-based; settings: 3D7, 72 h
Plasmodium yoelii = experiment: Antimalarial activity against Plasmodium yoelii infected in Swiss Webster mouse assessed as decrease in parasite load at 10 mg/kg, ip qd administered on day 2 to 5 by Hoechst 33342 staining-based FACS analysis relative to control; format: functional; design: scale not given: the % may be the effect or the level left; settings: route intraperitoneal
How it was run: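 Mice infected with Plasmodium yoelii, dosed once daily at 5 or 10 mg/kg. Vehicle-only injected mice served as controls. Parasitemia was measured by FACS, including 24 h after the first dose, after the second dose, and at the end of the four-day trial.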

Mus musculus [7] = experiment: Toxicity in Swiss Webster mouse at 5 to 10 mg/kg, ip qd administered on day 2 to 5; format: organism-based; design: dose 5-10 mg/kg, route intraperitoneal; settings: in vivo
[8] = Metabolic stability in human Liver S9 fraction assessed as formation of metabolite M5 at 10 uM by LC-MS analysis in presence of UDPGA; format: ADME, subcellular; settings: s9, 10 µM
How it was run: (§2)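 Reaction products from S9 or microsomal incubations with NADPH analysed by LC-MS. Runs without UDPGA were checked for hydroxylated (m/z 677) and doubly hydroxylated (m/z 693) species. Runs with UDPGA were checked for a glucuronide (m/z 837).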

Liver microsomes [9] = experiment: Metabolic stability in human liver microsomes assessed as formation of metabolite M5 at 10 uM by LC-MS analysis in presence of UDPGA; format: ADME, Microsome; how it was run: as §2
[10] = Metabolic stability in human liver S9 fraction assessed as formation of metabolite M4 at 10 uM by LC-MS analysis in presence of NADPH and absence of UDPGA; format: ADME, subcellular; settings: s9, 10 µM; how it was run: as §2
[11] = Metabolic stability in human liver S9 fraction assessed as formation of metabolite M3 at 10 uM by LC-MS analysis in presence of NADPH and absence of UDPGA; format: ADME, subcellular; settings: s9, 10 µM; how it was run: as §2
[12] = Metabolic stability in human liver S9 fraction assessed as formation of metabolite M2 at 10 uM by LC-MS analysis in presence of NADPH and absence of UDPGA; format: ADME, subcellular; settings: s9, 10 µM; how it was run: as §2
[13] = Metabolic stability in human liver S9 fraction assessed as formation of metabolite M1 at 10 uM by LC-MS analysis in presence of NADPH and absence of UDPGA; format: ADME, subcellular; settings: s9, 10 µM; how it was run: as §2
Liver microsomes [14] = experiment: Metabolic stability in human liver microsomes assessed as formation of metabolite M4 at 10 uM by LC-MS analysis in presence of NADPH and absence of UDPGA; format: ADME, Microsome; how it was run: as §2
Liver microsomes [15] = experiment: Metabolic stability in human liver microsomes assessed as formation of metabolite M3 at 10 uM by LC-MS analysis in presence of NADPH and absence of UDPGA; format: ADME, Microsome; how it was run: as §2
Liver microsomes [16] = experiment: Metabolic stability in human liver microsomes assessed as formation of metabolite M2 at 10 uM by LC-MS analysis in presence of NADPH and absence of UDPGA; format: ADME, Microsome; how it was run: as §2
Liver microsomes [17] = experiment: Metabolic stability in human liver microsomes assessed as formation of metabolite M1 at 10 uM by LC-MS analysis in presence of NADPH and absence of UDPGA; format: ADME, Microsome; how it was run: as §2
Liver microsomes [18] = experiment: Half life in human liver microsomes at 10 uM after 24 hrs by LC-MS analysis in presence of UDPGA; format: ADME, Microsome
How it was run: (§3)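 Compound incubated with human liver S9 or microsomal fractions for 24 h, extended from 4 h, with NADPH and with or without UDPGA. Loss of parent compound followed over time, sampled at 6 and 24 h. In vitro t1/2 and CLint calculated from the loss.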

[19] = Metabolic stability in human liver microsomes assessed as compound remaining at 10 uM after 24 hrs by LC-MS analysis in presence of UDPGA; format: ADME, Microsome; settings: read-out: Stability; how it was run: as §3
Liver microsomes [20] = experiment: Half life in human liver microsomes at 10 uM after 24 hrs by LC-MS analysis in absence of UDPGA; format: ADME, Microsome; how it was run: as §3
Liver microsomes [21] = experiment: Intrinsic clearance in human liver microsomes at 10 uM after 24 hrs by LC-MS analysis in absence of UDPGA; format: ADME, Microsome; how it was run: as §3
[22] = Drug metabolism in human liver microsomes at 10 uM after 24 hrs by LC-MS analysis in absence of UDPGA; format: ADME, Microsome; settings: read-out: Drug metabolism; how it was run: as §3
[23] = Half life in human liver S9 fraction at 10 uM after 24 hrs by LC-MS analysis in presence of UDPGA; format: ADME, subcellular; settings: s9, 24 h; how it was run: as §3
Liver [24] = experiment: Half life in human liver S9 fraction at 10 uM after 24 hrs by LC-MS analysis; format: ADME, subcellular; settings: s9, 24 h; how it was run: as §3
[25] = Drug metabolism in human liver S9 fraction at 10 uM after 24 hrs by LC-MS analysis in presence of UDPGA; format: ADME, subcellular; settings: s9, 24 h; how it was run: as §3
[26] = Metabolic stability in human liver S9 fraction at 10 uM after 24 hrs by LC-MS analysis in absence of S9 enzyme and NADPH; format: ADME, subcellular; settings: s9, 24 h
How it was run: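 Control incubations for the S9 metabolism assay run over 24 h, lacking either the enzyme or NADPH.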

[27] = Drug metabolism in human liver S9 fraction at 10 uM after 24 hrs by LC-MS analysis; format: ADME, subcellular; settings: read-out: Drug metabolism; how it was run: as §3
[28] = Metabolic stability in human liver cytosolic subcellular fraction at 10 uM after 4 hrs by LC-MS analysis; format: ADME; settings: cytosol
Liver [29] = experiment: Metabolic stability in human liver S9 fraction at 10 uM after 4 hrs by LC-MS analysis; format: ADME, subcellular; settings: s9, 4 h
How it was run: (§4)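 Initial incubations with the human liver S9 or microsomal fraction lasted 4 h.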

Liver microsomes [30] = experiment: Metabolic stability in human liver microsomes at 10 uM after 4 hrs by LC-MS analysis; format: ADME, Microsome; how it was run: as §4
[31] = Drug degradation in mouse serum at 150 uM after 48 hrs by HPLC analysis; format: ADME, cell-free; settings: read-out: Drug degradation
How it was run: (§5)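 Compound incubated in mouse serum at 37 °C. Remaining compound measured at 24 h and 48 h.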

Serum = experiment: Metabolic stability in mouse serum at 150 uM after 24 hrs by HPLC analysis; format: ADME, cell-free; how it was run: as §5
[32] = Plasma clearance in BALB/c mouse at 23 mg/kg, iv after 1 to 24 hrs by LC-MS/MS analysis; format: ADME, organism-based; design: dose 23 mg/kg, route intravenous; how it was run: as §1
[33] = Apparent volume of distribution in BALB/c mouse at 23 mg/kg, iv after 1 to 24 hrs by LC-MS/MS analysis; format: ADME, organism-based; design: dose 23 mg/kg, route intravenous; settings: in vivo, read-out: Vd(app); how it was run: as §1
[34] = Initial plasma concentration in BALB/c mouse at 23 mg/kg, iv after 1 to 24 hrs by LC-MS/MS analysis; format: ADME, organism-based; design: dose 23 mg/kg, route intravenous; how it was run: as §1
[35] = AUC in BALB/c mouse at 23 mg/kg, iv after 1 to 24 hrs by LC-MS/MS analysis; format: ADME, organism-based; design: dose 23 mg/kg, route intravenous; settings: plasma; how it was run: as §1
[36] = AUC in BALB/c mouse at 23 mg/kg, ip after 1 to 24 hrs by LC-MS/MS analysis; format: ADME, organism-based; design: dose 23 mg/kg, route intraperitoneal; settings: plasma; how it was run: as §1
[37] = Tmax in BALB/c mouse at 23 mg/kg, ip after 1 to 24 hrs by LC-MS/MS analysis; format: ADME, organism-based; design: dose 23 mg/kg, route intraperitoneal; settings: in vivo; how it was run: as §1
Plasmodium falciparum [38] = experiment: Antiplasmodial activity against chloroquine-sensitive Plasmodium falciparum MRC-02 assessed as suppression of parasitemia at 50 mg/kg, po by in vivo model study; format: functional
Plasmodium falciparum [39] = experiment: Antiplasmodial activity against ring stage of chloroquine-sensitive Plasmodium falciparum MRC-02 infected in human erythrocytes assessed as parasite growth inhibition after 24 hrs by Giemsa staining method; format: functional, organism-based; settings: MRC-02, 24 h
[40] = Apparent clearance in Swiss mouse at 50 mg/kg, ip after 1 to 24 hrs by LC-MS/MS analysis; format: ADME, organism-based; design: dose 50 mg/kg, route intraperitoneal; settings: in vivo, read-out: CL(app)
Plasmodium berghei = experiment: Antimalarial activity against Plasmodium berghei ANKA infected in NMRI mouse assessed as reduction of parasitemia at 10 mg/kg, po qd administered 3 days by flow cytometric analysis; format: functional; design: scale not given: the % may be the effect or the level left

CC1=C2Cc3cc(ccc3O)C(=O)O[C@H](C(C)(C)Br)CC[C@](C)(O)[C@H](Br)CC[C@]2(C)[C@@H](Br)CC1
Cmax [1]: 5800 ng/mL | half-life [2]: 45 min | ka (Mus musculus [3]): 0.24 h⁻¹ | k el [4]: 0.000258 s⁻¹ | pIC50 (Plasmodium falciparum [5]): 6.42 | pIC50 (Plasmodium falciparum [6]): 6.30 | Activity (Plasmodium yoelii): 47% | Activity (Mus musculus [7]): Non-toxic | Stability [8]: Unstable | Stability (Liver microsomes [9]): Unstable | Stability [10]: Unstable | Stability [11]: Unstable | Stability [12]: Unstable | Stability [13]: Unstable | Stability (Liver microsomes [14]): Unstable | Stability (Liver microsomes [15]): Unstable | Stability (Liver microsomes [16]): Unstable | Stability (Liver microsomes [17]): Unstable | t1/2 (Liver microsomes [18]): 6.6 h | remaining at 24 h, 10 µM [19]: 15.3% | t1/2 (Liver microsomes [20]): 14 h | CLint (Liver microsomes [21]): 0.72 mL/min/kg | metabolised at 24 h, 10 µM [22]: 61% | t1/2 [23]: 9.5 h | t1/2 (Liver [24]): 20 h | Drug metabolism [25]: 21% | Stability [26]: Stable | metabolised at 24 h, 10 µM [27]: 55% | Stability [28]: Stable | Stability (Liver [29]): Stable | Stability (Liver microsomes [30]): Stable | metabolised at 48 h, 150 µM [31]: 27% | Stability (Serum): Stable | clearance [32]: 16 mL/min/kg | Vd [33]: 0.95 L/kg | C0 [34]: 24000 ng/mL | AUC [35]: 26000 ng·h/mL | AUC [36]: 20000 ng·h/mL | Tmax [37]: 1.5 h

CC(=O)Oc1ccc2cc1CC1=C(C)CC[C@H](Br)[C@@]1(C)CC[C@@H](Br)[C@@](C)(O)CC[C@@H](C(C)(C)Br)OC2=O
pIC50 (Plasmodium falciparum [6]): 6.62

CC(=O)OC[C@@H]1CC[C@]2(C)C(C)=CC(=O)C[C@H]2[C@]1(C)CCC1=CCOC1=O
Activity (Plasmodium falciparum [38]): 45% | pIC50 (Plasmodium falciparum [39]): 5.06

CCN(CC)CCCC(C)Nc1ccnc2cc(Cl)ccc12 (centres undefined) [CHLOROQUINE]
CL/F [40]: 17 mL/min/kg

C[C@H]1Cc2c([nH]c3cc(Cl)c(F)cc23)[C@@]2(N1)C(=O)Nc1ccc(Cl)cc12 [CIPARGAMIN]
Activity (Plasmodium berghei): 99%
